Each structure is given as a SMILES string. Bounds are passed on as bounds.

In test [1] the target is T1, 5-hydroxytryptamine receptor 1A (Rattus norvegicus, UniProt P19327).
T1 sequence (P19327 whole entry): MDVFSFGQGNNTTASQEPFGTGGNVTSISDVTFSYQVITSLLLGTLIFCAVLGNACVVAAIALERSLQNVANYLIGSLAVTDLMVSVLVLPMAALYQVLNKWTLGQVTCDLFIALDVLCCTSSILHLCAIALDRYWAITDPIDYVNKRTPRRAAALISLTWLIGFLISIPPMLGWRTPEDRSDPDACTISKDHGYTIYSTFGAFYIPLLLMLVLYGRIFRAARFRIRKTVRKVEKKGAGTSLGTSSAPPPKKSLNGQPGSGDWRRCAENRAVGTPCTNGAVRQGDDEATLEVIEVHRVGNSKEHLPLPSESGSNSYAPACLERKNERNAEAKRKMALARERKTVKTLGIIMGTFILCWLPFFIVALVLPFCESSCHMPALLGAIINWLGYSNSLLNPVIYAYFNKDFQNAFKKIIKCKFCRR
Nature of the test: Binding affinity at 5-hydroxytryptamine 1A (5-HT1A) receptor in rat cerebral cortex using [3H]8-OH-DPAT as radioligand. It counts as tissue-based.

For test [2], the target named is D(2) dopamine receptor (Rattus norvegicus, UniProt P61169). Nature of the test: In vitro binding affinity towards Dopamine receptor D2 of rat striatal membranes using [3H]- raclopride. The gist of the method:
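Male Sprague–Dawley rat (180–200 g) striatal membranes (125–150 μg protein) incubated 60 min at 25 °C with 0.8 nM [3H]raclopride in 50 mM Tris-HCl pH 7.4 with 120 mM NaCl, 5 mM KCl, 2 mM CaCl2, 1 mM MgCl2, 0.1% ascorbic acid. Nonspecific: 1 μM (+)-butaclamol. Filtration, scintillation counting; IC50 fitted, Ki by Cheng–Prusoff; mean ± SEM of 2–4 triplicate experiments.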

Test [3] deals with T2, Adrenergic receptor alpha-1 (Rattus norvegicus, UniProt P15823+P23944+P43140).
T2 sequence (P15823 whole entry): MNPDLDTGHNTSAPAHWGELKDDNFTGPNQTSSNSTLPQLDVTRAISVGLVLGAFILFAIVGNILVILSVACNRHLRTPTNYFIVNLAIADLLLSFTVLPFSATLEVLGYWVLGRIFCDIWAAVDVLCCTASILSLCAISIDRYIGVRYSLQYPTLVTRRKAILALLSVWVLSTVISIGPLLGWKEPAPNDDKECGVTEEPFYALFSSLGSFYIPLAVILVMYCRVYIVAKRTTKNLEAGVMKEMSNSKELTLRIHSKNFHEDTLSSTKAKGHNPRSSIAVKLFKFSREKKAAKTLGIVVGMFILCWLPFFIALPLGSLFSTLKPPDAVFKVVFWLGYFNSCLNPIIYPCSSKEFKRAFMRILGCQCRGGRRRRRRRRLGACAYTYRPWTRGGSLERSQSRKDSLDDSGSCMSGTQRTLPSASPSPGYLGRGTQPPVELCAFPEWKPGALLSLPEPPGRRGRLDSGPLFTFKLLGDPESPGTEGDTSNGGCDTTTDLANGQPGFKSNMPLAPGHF
T2 sequence (P23944 whole entry): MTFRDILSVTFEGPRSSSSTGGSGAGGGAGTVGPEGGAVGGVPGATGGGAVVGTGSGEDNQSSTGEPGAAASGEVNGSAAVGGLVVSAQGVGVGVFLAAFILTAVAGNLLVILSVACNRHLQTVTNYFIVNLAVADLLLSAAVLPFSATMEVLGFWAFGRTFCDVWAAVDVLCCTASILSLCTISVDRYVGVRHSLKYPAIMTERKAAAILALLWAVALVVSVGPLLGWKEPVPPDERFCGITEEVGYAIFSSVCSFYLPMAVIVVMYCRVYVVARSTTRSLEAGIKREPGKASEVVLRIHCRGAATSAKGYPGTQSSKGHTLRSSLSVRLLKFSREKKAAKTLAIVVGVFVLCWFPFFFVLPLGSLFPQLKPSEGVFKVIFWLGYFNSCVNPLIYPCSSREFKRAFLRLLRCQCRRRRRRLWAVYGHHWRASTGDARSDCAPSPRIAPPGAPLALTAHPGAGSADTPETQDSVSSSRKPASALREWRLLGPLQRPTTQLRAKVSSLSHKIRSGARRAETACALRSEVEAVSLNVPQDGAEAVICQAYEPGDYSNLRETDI
T2 sequence (P43140 whole entry): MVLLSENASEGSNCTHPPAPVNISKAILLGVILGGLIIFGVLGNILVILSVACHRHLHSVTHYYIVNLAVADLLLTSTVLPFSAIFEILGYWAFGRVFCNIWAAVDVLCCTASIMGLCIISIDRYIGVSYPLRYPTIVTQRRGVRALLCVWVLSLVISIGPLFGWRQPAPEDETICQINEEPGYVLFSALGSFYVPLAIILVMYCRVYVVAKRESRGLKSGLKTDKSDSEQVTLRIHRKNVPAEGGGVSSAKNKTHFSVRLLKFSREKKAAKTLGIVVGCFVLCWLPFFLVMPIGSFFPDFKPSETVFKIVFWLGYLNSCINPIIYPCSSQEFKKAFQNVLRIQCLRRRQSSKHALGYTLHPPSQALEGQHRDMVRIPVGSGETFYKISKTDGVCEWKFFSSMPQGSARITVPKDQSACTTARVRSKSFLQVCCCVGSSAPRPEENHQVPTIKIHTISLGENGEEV
Put plainly: In vitro binding affinity was evaluated on alpha-1 adrenergic receptor from rat cerebral cortex by using [3H]prazosin as radioligand. It counts as tissue-based. The gist of the method:
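Nonspecific: 10 μM phentolamine. Filter-bound radioactivity by scintillation; IC50 from competition curves, Ki by Cheng–Prusoff; mean ± SEM of 2–4 triplicate experiments.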

Sequence of D(2) dopamine receptor (P61169 whole entry): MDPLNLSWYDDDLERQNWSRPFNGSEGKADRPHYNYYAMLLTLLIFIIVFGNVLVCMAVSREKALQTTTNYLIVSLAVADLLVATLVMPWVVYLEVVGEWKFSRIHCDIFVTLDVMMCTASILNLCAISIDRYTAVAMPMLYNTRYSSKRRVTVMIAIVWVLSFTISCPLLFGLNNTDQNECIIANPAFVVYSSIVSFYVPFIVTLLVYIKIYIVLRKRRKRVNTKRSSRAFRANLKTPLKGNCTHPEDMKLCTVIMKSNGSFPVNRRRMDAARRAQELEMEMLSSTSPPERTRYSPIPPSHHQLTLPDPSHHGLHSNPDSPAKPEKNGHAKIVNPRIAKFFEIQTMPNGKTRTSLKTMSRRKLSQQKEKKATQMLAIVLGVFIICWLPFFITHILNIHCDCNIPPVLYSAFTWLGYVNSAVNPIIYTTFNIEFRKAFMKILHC

As a reminder, the Ki is the equilibrium dissociation constant of an inhibitor or competing ligand from its target. Lower therefore signals a stronger hold on the target. Turning to `O=C1CC(=C2c3ccccc3-c3ccccc32)C(=O)N1CCCN1CCN(c2cccc(C(F)(F)F)c2)CC1`, the Ki in test [1] is over 1 µM; in test [2], over 10 µM; in test [3], over 10 µM.

Take `COc1ccccc1N1CCN(CN2C(=O)CC(=C3c4ccccc4-c4ccccc43)C2=O)CC1`: the Ki is 0.061 µM in test [1], over 10 µM in test [2] and over 1 µM in test [3].

Consider `O=C1CC(=C2c3ccccc3-c3ccccc32)C(=O)N1CCCCN1CCN(c2ccc(F)cc2)CC1`, for which the results for the Ki in test [1], in test [2] and in test [3] were over 10 µM, over 10 µM and 0.266 µM, respectively.

With `O=C1CC(=C2c3ccccc3-c3ccccc32)C(=O)N1CCCCN1CCN(c2cccc(Cl)c2)CC1`, the Ki in test [1] is 0.072 µM; in test [2] it was over 1 µM; in test [3], 0.249 µM.

With `O=C1CC(=C2c3ccccc3-c3ccccc32)C(=O)N1CCCCN1CCN(c2cccc(C(F)(F)F)c2)CC1`, the Ki is over 1 µM in test [1], over 1 µM in test [2] and over 10 µM in test [3].

Take `O=C1CC(=C(c2ccccc2)c2ccccc2)C(=O)N1CCCCN1CCN(c2cccc(C(F)(F)F)c2)CC1`: in test [1], the Ki turned out to be 0.015 µM.

On to `O=C1CC(=C2c3ccccc3-c3ccccc32)C(=O)N1CN1CCN(c2ccc(F)cc2)CC1`, for which the Ki is over 1 µM in test [1], over 10 µM in test [2] and over 1 µM in test [3].

Take `COc1ccccc1N1CCN(CCCCN2C(=O)CC(=C3c4ccccc4-c4ccccc43)C2=O)CC1`: the values for the Ki in test [1], in test [2] and in test [3] were 0.009 µM, over 10 µM and 0.01 µM, respectively.

In the case of `O=C1CC(=C2c3ccccc3-c3ccccc32)C(=O)N1CN1CCN(c2cccc(C(F)(F)F)c2)CC1`, the Ki in test [1] was 0.114 µM; in test [2], over 10 µM; in test [3], 0.791 µM.

In the case of `O=C1CC(=C2c3ccccc3-c3ccccc32)C(=O)N1CCCN1CCN(c2cccc(Cl)c2)CC1`, the values for the Ki in test [1], in test [2] and in test [3] were over 1 µM, over 10 µM and over 10 µM, respectively.

`COc1ccccc1N1CCN(CCCN2C(=O)CC(=C3c4ccccc4-c4ccccc43)C2=O)CC1`: the results for the Ki in test [1], in test [2] and in test [3] were 0.037 µM, over 1 µM and 0.161 µM, respectively.

`COc1ccccc1N1CCN(C/C=C\CN2C(=O)CC(=C(c3ccccc3)c3ccccc3)C2=O)CC1` registered an inhibition constant (Ki) in test [1] of 0.237 µM.

Compound `COc1ccccc1N1CCN(C/C=C/CN2C(=O)CC(=C(c3ccccc3)c3ccccc3)C2=O)CC1` showed a Ki in test [1] of 0.027 µM.

On to `O=C1CC(=C2c3ccccc3-c3ccccc32)C(=O)N1CCCN1CCN(c2ccccc2)CC1`, for which the Ki in test [1] is over 1 µM; in test [2], over 1 µM; in test [3], 0.646 µM.

In the case of `O=C1CC(=C2c3ccccc3-c3ccccc32)C(=O)N1CCN1CCN(c2ccccc2)CC1`, the Ki was over 10 µM in test [1], over 10 µM in test [2] and 0.196 µM in test [3].

For the compound `O=C1CC(=C2c3ccccc3-c3ccccc32)C(=O)N1CCN1CCN(c2cccc(Cl)c2)CC1`, the Ki in test [1], in test [2] and in test [3] was over 10 µM in each case.

For the compound `O=C1CC(=C2c3ccccc3-c3ccccc32)C(=O)N1CCN1CCN(c2ccc(F)cc2)CC1`, the inhibition constant (Ki) is over 10 µM in test [1], over 10 µM in test [2] and 0.056 µM in test [3].

With `O=C1CC(=C2c3ccccc3-c3ccccc32)C(=O)N1CN1CCN(c2ccccc2)CC1`, the Ki in test [1] was 0.201 µM; in test [2] it was over 10 µM; in test [3] it was over 1 µM.

As for `O=C1CC(=C2c3ccccc3-c3ccccc32)C(=O)N1CN1CCN(c2cccc(Cl)c2)CC1`, the Ki is 0.042 µM in test [1], over 10 µM in test [2] and 0.316 µM in test [3].

Consider `O=C1CC(=C2c3ccccc3-c3ccccc32)C(=O)N1CCCN1CCN(c2ccc(F)cc2)CC1`, for which the Ki was over 10 µM in test [1], over 10 µM in test [2] and 0.061 µM in test [3].

`O=C1CC(=C2c3ccccc3-c3ccccc32)C(=O)N1CCN1CCN(c2cccc(C(F)(F)F)c2)CC1`: the Ki in test [1], in test [2] and in test [3] was over 10 µM each time.

With `COc1ccccc1N1CCN(CCN2C(=O)CC(=C3c4ccccc4-c4ccccc43)C2=O)CC1`, the results for the Ki in test [1], in test [2] and in test [3] were over 10 µM, over 10 µM and 0.057 µM, respectively.

Regarding `O=C1CC(=C2c3ccccc3-c3ccccc32)C(=O)N1CCCCN1CCN(c2ccccc2)CC1`, the inhibitory constant (Ki) in test [1] was 0.014 µM; in test [2], 0.397 µM; in test [3] it was 0.06 µM.

As for `COc1ccccc1N1CCN(CC#CCN2C(=O)CC(=C(c3ccccc3)c3ccccc3)C2=O)CC1`, the inhibition constant (Ki) in test [1] is 0.0066 µM.

The compound `O=C1CC(=C(c2ccccc2)c2ccccc2)C(=O)N1CCCCN1CCN(c2ccc(F)cc2)CC1` came in with a Ki in test [3] of 0.051 µM.

The record behind these values is ChEMBL document CHEMBL1132270, “Synthesis and structure-activity relationships of a new model of arylpiperazines. 4. 1-[omega-(4-Arylpiperazin-1-yl)alkyl]-3-(diphenylmethylene) - 2, 5-pyrrolidinediones and -3-(9H-fluoren-9-ylidene)-2, 5-pyrrolidinediones: study of the steric requirements of the terminal amide fragment on 5-HT1A …” (J Med Chem, 1999).
